In experiment [1] the target is Cathepsin S (Homo sapiens, UniProt P25774). The experiment in a line: Inhibition of human Cathepsin S.
The target in experiment [2] is Procathepsin L (Homo sapiens, UniProt P07711). The experiment in a line: Inhibition of human Cathepsin L.
Experiment [3] concerns the target T1, Cathepsin L2 (Homo sapiens, UniProt O60911).
T1 sequence (O60911 whole entry): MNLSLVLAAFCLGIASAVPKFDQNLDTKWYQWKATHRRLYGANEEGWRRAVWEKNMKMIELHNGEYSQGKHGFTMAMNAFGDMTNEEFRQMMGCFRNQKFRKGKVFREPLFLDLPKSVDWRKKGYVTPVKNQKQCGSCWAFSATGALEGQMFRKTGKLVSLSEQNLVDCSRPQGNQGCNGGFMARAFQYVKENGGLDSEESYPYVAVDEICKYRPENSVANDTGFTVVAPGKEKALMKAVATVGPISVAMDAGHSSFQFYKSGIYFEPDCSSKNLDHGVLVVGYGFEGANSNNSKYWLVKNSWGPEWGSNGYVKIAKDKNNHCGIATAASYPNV
Kind of experiment: Inhibition of human Cathepsin V.

Experiment [4] addresses T2, Chymase (Homo sapiens, UniProt P23946).
T2 sequence (P23946 whole entry): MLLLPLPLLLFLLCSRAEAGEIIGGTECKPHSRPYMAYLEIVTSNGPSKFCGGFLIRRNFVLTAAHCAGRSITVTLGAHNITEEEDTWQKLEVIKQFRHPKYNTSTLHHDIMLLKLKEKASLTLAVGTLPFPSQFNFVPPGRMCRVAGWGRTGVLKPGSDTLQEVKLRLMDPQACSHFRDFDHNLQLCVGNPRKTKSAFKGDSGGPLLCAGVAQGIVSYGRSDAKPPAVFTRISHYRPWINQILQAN
Kind of experiment: Inhibition of human Chymase.

The target of experiment [5] is Chymotrypsin-like elastase family member 1 (Homo sapiens, UniProt Q9UNI1). Kind of experiment: Inhibition of human Pancreatic elastase 1.
Experiment [6] addresses T3, Neutrophil elastase (Homo sapiens, UniProt P08246).
T3 sequence (P08246 whole entry): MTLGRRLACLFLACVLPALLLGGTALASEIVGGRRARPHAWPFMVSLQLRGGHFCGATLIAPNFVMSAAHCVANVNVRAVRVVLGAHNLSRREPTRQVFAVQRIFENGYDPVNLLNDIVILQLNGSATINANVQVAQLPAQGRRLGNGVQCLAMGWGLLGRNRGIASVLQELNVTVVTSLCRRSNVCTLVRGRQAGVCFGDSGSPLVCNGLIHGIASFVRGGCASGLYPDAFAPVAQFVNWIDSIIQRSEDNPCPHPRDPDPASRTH
Kind of experiment: Inhibition of human Neutrophil elastase 2.

For experiment [7], the target named is T4, Cathepsin K (Homo sapiens, UniProt P43235).
T4 sequence (P43235 whole entry): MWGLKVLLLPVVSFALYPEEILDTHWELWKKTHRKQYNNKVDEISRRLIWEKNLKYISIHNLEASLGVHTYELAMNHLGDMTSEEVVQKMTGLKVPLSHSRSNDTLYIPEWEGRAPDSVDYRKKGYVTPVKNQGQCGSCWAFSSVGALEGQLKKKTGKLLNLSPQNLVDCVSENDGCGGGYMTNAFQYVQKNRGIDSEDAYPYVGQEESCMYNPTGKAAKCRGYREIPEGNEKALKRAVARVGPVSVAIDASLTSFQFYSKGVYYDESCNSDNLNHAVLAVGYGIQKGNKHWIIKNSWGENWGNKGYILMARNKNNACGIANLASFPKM
Kind of experiment: Inhibition of human Cathepsin K.

Experiment [8] addresses T5, Cathepsin F (Homo sapiens, UniProt Q9UBX1).
T5 sequence (Q9UBX1 whole entry): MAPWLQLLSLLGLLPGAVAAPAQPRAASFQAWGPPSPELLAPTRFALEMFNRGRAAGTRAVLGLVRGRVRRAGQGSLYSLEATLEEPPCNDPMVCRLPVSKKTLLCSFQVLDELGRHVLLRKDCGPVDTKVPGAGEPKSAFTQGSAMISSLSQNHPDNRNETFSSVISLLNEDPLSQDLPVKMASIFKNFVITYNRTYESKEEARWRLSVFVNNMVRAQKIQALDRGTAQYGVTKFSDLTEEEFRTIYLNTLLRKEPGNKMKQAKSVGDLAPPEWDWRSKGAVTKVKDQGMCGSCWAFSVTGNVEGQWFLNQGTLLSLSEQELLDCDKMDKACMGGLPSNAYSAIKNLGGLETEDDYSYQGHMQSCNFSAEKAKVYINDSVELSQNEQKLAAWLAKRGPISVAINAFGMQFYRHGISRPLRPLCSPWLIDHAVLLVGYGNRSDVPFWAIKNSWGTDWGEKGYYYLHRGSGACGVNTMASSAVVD
Kind of experiment: Inhibition of human Cathepsin F.

Experiment [9] has as its target Cathepsin B (Homo sapiens, UniProt P07858). The experiment in a line: Inhibition of human Cathepsin B.
A short description of experiment [10]: Cytotoxicity against […] cells. The class given is cell-based. To be noted: HB1.
Experiment [11] deals with Hepatitis C virus. Kind of experiment: Antiviral activity against Hepatitis C virus genotype 2a infected in […] cell by cell-based HCV replicon assay in presence of 10% fetal bovine serum. The class given is functional, organism-based, Hepacivirus hominis. For orientation: In antiviral work, replicon cells carry a viral genome segment that copies itself.
The subject of experiment [12] is Hepatitis C virus. The experiment in a line: Antiviral activity against Hepatitis C virus genotype 1b infected in […] cell by cell-based HCV replicon assay in presence of 50% normal human serum. The class given is functional, organism-based, Hepacivirus hominis. In short, it runs like this: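 Stable genotype 1b (con1) replicon cell line HB1, assayed in the presence of 50% normal human serum.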

Experiment [13] deals with Hepatitis C virus. Kind of experiment: Antiviral activity against Hepatitis C virus genotype 1b infected in […] cell by cell-based HCV replicon assay in presence of 10% fetal bovine serum. It is filed as functional, organism-based, Hepacivirus hominis. In a few lines: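 Stable genotype 1b (con1) replicon cell line HB1, assayed in medium with 10% fetal bovine serum.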

The nature of experiment [14]: Inhibition of Hepatitis C virus genotype 2b NS3/4A protease activity. Further details: species or system Hepatitis C virus subtype 2b. In short, it runs like this: (§1)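 Recombinant NS3/4A protease was expressed in and purified from E. coli. Inhibition was measured by a time-resolved, internally quenched fluorescence assay at low enzyme concentration. Kis were reported.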

Experiment [15] in a line: Inhibition of Hepatitis C virus genotype 2a NS3/4A protease activity. Further details: species or system Hepatitis C virus subtype 2a. In a few lines: as §1
Experiment [16] has as its system Hepatitis C virus. The experiment in a line: Inhibition of Hepatitis C virus genotype 1b NS3/4A protease activity. Further details: species or system Hepatitis C virus subtype 1b. In short, it runs like this: as §1
Experiment [17] is described as follows: Inhibition of Hepatitis C virus genotype 1a NS3/4A protease activity. Details: species or system Hepatitis C virus subtype 1a. In a few lines: as §1
The target of experiment [18] is Serine protease 1 (Homo sapiens, UniProt P07477). The experiment in a line: Inhibition of human Trypsin activity.
Experiment [19] in a line: Inhibition of human Chymotrypsin.

The term IC50 denotes the concentration that inhibits the measured activity by half. A higher IC50 goes with weaker potency in that assay. What is called EC50 is the concentration needed to bring the measured effect to its halfway point. Usually Ki stands for a measure of affinity in units of concentration, obtained from inhibition or displacement.

Cathepsin S, sequence (P25774 whole entry): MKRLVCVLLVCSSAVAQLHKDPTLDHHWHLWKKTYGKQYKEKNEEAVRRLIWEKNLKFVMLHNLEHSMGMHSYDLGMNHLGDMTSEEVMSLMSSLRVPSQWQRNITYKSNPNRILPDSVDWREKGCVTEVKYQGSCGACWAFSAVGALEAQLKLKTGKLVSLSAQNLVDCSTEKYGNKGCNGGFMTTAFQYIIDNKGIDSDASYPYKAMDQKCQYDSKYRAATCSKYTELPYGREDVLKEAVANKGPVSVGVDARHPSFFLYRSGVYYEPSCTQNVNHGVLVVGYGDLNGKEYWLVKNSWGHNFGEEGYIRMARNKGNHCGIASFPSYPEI
Chymotrypsin-like elastase family member 1, sequence (Q9UNI1 whole entry): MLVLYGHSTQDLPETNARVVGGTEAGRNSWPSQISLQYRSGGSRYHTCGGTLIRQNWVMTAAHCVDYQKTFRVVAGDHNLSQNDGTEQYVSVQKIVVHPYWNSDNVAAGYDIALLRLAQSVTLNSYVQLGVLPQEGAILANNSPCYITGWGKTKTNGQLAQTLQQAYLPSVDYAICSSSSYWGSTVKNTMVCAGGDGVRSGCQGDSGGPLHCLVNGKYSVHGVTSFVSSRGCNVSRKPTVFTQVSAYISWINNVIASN
Procathepsin L, sequence (P07711 whole entry): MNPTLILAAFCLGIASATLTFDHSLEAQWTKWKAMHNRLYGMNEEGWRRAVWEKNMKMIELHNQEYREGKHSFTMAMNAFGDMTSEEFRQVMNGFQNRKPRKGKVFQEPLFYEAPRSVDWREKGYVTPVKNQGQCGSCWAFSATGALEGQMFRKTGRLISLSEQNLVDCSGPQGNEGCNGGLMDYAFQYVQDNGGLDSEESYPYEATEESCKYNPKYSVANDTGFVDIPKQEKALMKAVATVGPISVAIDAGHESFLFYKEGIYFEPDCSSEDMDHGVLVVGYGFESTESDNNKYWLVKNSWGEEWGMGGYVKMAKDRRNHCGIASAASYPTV
Serine protease 1, sequence (P07477 whole entry): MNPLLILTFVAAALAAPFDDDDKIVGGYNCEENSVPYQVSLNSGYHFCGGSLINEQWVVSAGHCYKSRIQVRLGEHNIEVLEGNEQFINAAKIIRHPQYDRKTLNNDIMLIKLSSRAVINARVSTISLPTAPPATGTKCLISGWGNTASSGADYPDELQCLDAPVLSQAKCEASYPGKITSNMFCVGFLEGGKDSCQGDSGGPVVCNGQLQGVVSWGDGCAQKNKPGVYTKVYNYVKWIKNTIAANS

Turning to `CC(C)(C)NC(=O)N[C@H](C(=O)N1C[C@H]2[C@@H]([C@H]1C(=O)NC(CC1CCC1)C(=O)C(N)=O)C2(C)C)C(C)(C)C` (some centres undefined) [BOCEPREVIR], the IC50 in experiment [1] is 120 nM; in experiment [2] it was 760 nM; in experiment [3] it was 75 nM; in [4] it was 32 nM; in [5], above 10000 nM; in [6], above 10000 nM. Further, the IC50 in experiment [7] was 40 nM; in [8], 1100 nM; in experiment [9] it was above 3300 nM. The EC50 is above 50000 nM in experiment [10], 170 nM in experiment [11], 1180 nM in [12] and 480 nM in experiment [13]. The inhibition constant Ki stood at 21 nM in [14], 25 nM in experiment [15], 28 nM in experiment [16] and 21 nM in experiment [17].
With `COc1ccc2c(O[C@@H]3C[C@H]4C(=O)N[C@]5(C(=O)O)C[C@H]5/C=C\CCCCC[C@H](NC(=O)OC5CCCC5)C(=O)N4C3)cc(-c3csc(NC(C)C)n3)nc2c1` [CILUPREVIR], the EC50 in experiment [10] amounted to 50000 nM; in experiment [11] it was 27 nM; in experiment [12] it was 17 nM; in [13], 3 nM. For the same compound, the Ki in [14] worked out at 61 nM; in [15], 7 nM; in experiment [16], 0.3 nM; in experiment [17] it was 0.81 nM.
As to `CCC[C@H](NC(=O)[C@@H]1[C@H]2CCC[C@H]2CN1C(=O)[C@@H](NC(=O)[C@@H](NC(=O)c1cnccn1)C1CCCCC1)C(C)(C)C)C(=O)C(=O)NC1CC1` [TELAPREVIR], the IC50 in experiment [1] came out at 300 nM; in experiment [2], 3500 nM; in experiment [3] it was 1350 nM; in [4], 26 nM; in experiment [5], 30 nM; in experiment [6] it was 8000 nM. The IC50 in experiment [7] is 630 nM; in [8], above 10000 nM; in [9], 4400 nM; in experiment [18], above 10000 nM; in [19], 3000 nM. The EC50 was above 50000 nM in experiment [10], 390 nM in experiment [11], 8600 nM in [12] and 1100 nM in experiment [13]. Besides, the Ki is 42 nM in [14], 54 nM in experiment [15], 93 nM in experiment [16] and 130 nM in [17].
